Data as given in ChEMBL document CHEMBL1152649, “Synthesis, cytotoxicity and human telomerase inhibition activities of a series of 1,2-heteroannelated anthraquinones and anthra[1,2-d]imidazole-6,11-dione homologues” (2009).

Key:
Format in all cases: functional
[1] = system: HCC 2998; assay: Growth inhibition of human HCC2998 cells
How it was run: (§1)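 NCI 60 cancer cell line screen run per the Developmental Therapeutics Program protocol. Dose–response curves were plotted against log10 drug concentration for each cell line within its subpanel, and mean graph midpoint values were calculated.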

[2] = system: IGROV-1; assay: Growth inhibition of human IGROV1 cells; how it was run: as §1
[3] = system: M14; assay: Growth inhibition of human M14 cells; how it was run: as §1
[4] = system: NCI-H322M; assay: Growth inhibition of human NCI-H322M cells; how it was run: as §1
[5] = system: SK-OV-3; assay: Growth inhibition of human SKOV3 cells
How it was run: (§2)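 Assayed in the NCI 60 human cancer cell line panel under the Developmental Therapeutics Program protocol. For each line, dose–response curves were plotted against log10 drug concentration. In the one-dose screen at 10^-5 M, growth was given as percent of untreated control cells, and mean graph midpoint values were averaged.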

[6] = system: MDA-MB-231; assay: Growth inhibition of human MDA-MB-231 cells; how it was run: as §1
[7] = system: CCRF-CEM; assay: Growth inhibition of human CCRF-CEM cells; how it was run: as §1
[8] = system: MDA-MB-435; assay: Growth inhibition of human MDA-MB-435 cells; how it was run: as §1
[9] = system: RXF 393; assay: Growth inhibition of human RXF393 cells; how it was run: as §2
[10] = system: UACC-62; assay: Growth inhibition of human UACC62 cells; how it was run: as §2
[11] = system: OVCAR-4; assay: Growth inhibition of human OVCAR4 cells; how it was run: as §1
[12] = system: UO-31; assay: Growth inhibition of human UO31 cells; how it was run: as §2
[13] = system: CAKI-1; assay: Growth inhibition of human Caki1 cells; how it was run: as §1
[14] = system: SNB-19; assay: Growth inhibition of human SNB19 cells; how it was run: as §2
[15] = system: NCI-H522; assay: Growth inhibition of human NCI-H522 cells; how it was run: as §1
[16] = system: SN12C; assay: Growth inhibition of human SN12C cells; how it was run: as §2
[17] = system: HT-29; assay: Growth inhibition of human HT-29 cells; how it was run: as §1
[18] = Growth inhibition of human […] cells; how it was run: as §2
[19] = system: 786-0; assay: Growth inhibition of human 786-0 cells; how it was run: as §1
[20] = system: DU-145; assay: Growth inhibition of human DU145 cells; how it was run: as §1
[21] = system: SK-MEL-2; assay: Growth inhibition of human SK-MEL-2 cells; how it was run: as §2
[22] = system: NCI/ADR-RES; assay: Growth inhibition of human NCI/ADR-RES cells; how it was run: as §1
[23] = system: SK-MEL-28; assay: Growth inhibition of human SK-MEL-28 cells; how it was run: as §2
[24] = system: SW-620; assay: Growth inhibition of human SW620 cells; how it was run: as §2
[25] = system: HL-60(TB); assay: Growth inhibition of human HL-60(TB) cells
How it was run: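 NCI 60-cell-line panel run under the Developmental Therapeutics Program protocol. Dose-response curves are plotted against log10 drug concentration for each cell line within its subpanel, and GI50 is read from these curves.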

[26] = system: HCT-116; assay: Growth inhibition of human HCT116 cells; how it was run: as §1
[27] = system: IGROV-1; assay: Antiproliferative activity against human IGROV1 cells assessed as cell growth at 10 uM; conditions: read-out: Activity
How it was run: (§3)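 NCI 60 cell line panel, single-dose screen (10^-5 M) run by the developmental therapeutics program protocol. Results are given as growth percent of treated cells relative to untreated control cells for each line.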

[28] = Growth inhibition of human Hs 578T cells; how it was run: as §1
[29] = system: SF-295; assay: Growth inhibition of human SF295 cells; how it was run: as §2
[30] = system: NCI-H23; assay: Growth inhibition of human NCI-H23 cells; how it was run: as §1
[31] = system: Malme-3M; assay: Growth inhibition of human MALME-3M cells; how it was run: as §1
[32] = system: EKVX; assay: Growth inhibition of human EKVX cells; how it was run: as §1
[33] = system: RXF 393; assay: Antiproliferative activity against human RXF393 cells assessed as cell growth at 10 uM; conditions: read-out: Activity; how it was run: as §3
[34] = system: NCI-H460; assay: Growth inhibition of human NCI-H460 cells; how it was run: as §1
[35] = system: COLO 205; assay: Growth inhibition of human COLO205 cells; how it was run: as §1
[36] = read-out: LC50 (the source's name)

## O=C1c2ccccc2C(=O)c2c1ccc1nccnc21
[1]
  GI50: 1.4 µM
  TGI: 83.5 µM
[1]; [36]
  CC50: > 100 µM
[2]
  GI50: 2.55 µM
  TGI: 35.9 µM
[2]; [36]
  CC50: > 100 µM
[3]
  GI50: 5.14 µM
  TGI: > 100 µM
[3]; [36]
  CC50: > 100 µM
[4]
  GI50: 16.3 µM
  TGI: 96.1 µM
[4]; [36]
  CC50: > 100 µM
[5]
  GI50: 6.95 µM
  TGI: > 100 µM
[5]; [36]
  CC50: > 100 µM
[6]
  GI50: 19.1 µM
  LC50 (concentration killing 50% of cells): > 100 µM
  TGI: > 100 µM
[7]
  GI50: 2.46 µM
  TGI: > 100 µM
[7]; [36]
  CC50: > 100 µM
[8]
  GI50: 11.1 µM
  TGI: 23.7 µM
[8]; [36]
  CC50: 50.4 µM
[9]
  GI50: 6.43 µM
  TGI: > 100 µM
[9]; [36]
  CC50: > 100 µM
[10]
  GI50: 13.3 µM
  TGI: 56.1 µM
[10]; [36]
  CC50: > 100 µM
[11]
  GI50: 10.5 µM
  TGI: > 100 µM
[11]; [36]
  CC50: > 100 µM
[12]
  GI50: 3.02 µM
  TGI: 85.9 µM
[12]; [36]
  CC50: > 100 µM
[13]
  GI50: 5.83 µM
  TGI: > 100 µM
[13]; [36]
  CC50: > 100 µM
[14]
  GI50: 13.4 µM
  TGI: > 100 µM
[14]; [36]
  CC50: > 100 µM
[15]
  GI50: 4.64 µM
  TGI: 32.5 µM
[15]; [36]
  CC50: > 100 µM
[16]
  GI50: 13.2 µM
  TGI: 92.7 µM
[16]; [36]
  CC50: > 100 µM
[17]
  GI50: 7.01 µM
  TGI: > 100 µM
[17]; [36]
  CC50: > 100 µM
[18]
  GI50: 1.61 µM
  TGI: > 100 µM
[18]; [36]
  CC50: > 100 µM
[19]
  GI50: 8.87 µM
  TGI: > 100 µM
[19]; [36]
  CC50: > 100 µM
[20]
  GI50: 11.4 µM
  TGI: 34.3 µM
[20]; [36]
  CC50: > 100 µM
[21]
  GI50: 12.7 µM
  TGI: 55.9 µM
[21]; [36]
  CC50: > 100 µM
[22]
  GI50: 5.68 µM
  TGI: > 100 µM
[22]; [36]
  CC50: > 100 µM
[23]
  GI50: 21 µM
  TGI: 91.1 µM
[23]; [36]
  CC50: > 100 µM
[24]
  GI50: 1.71 µM
  TGI: 30.8 µM
[24]; [36]
  CC50: > 100 µM
[25]
  GI50: 0.68 µM
  TGI: 11.5 µM
[25]; [36]
  CC50: 83.7 µM
[26]
  GI50: 12.3 µM
  TGI: > 100 µM
[26]; [36]
  CC50: > 100 µM
[27]
  growth at 10 µM: 3.44%
[28]
  GI50: 14.1 µM
  LC50: > 100 µM
  TGI: 91.4 µM
[29]
  GI50: 4.35 µM
  TGI: 32.3 µM
[29]; [36]
  CC50: > 100 µM
[30]
  GI50: 12 µM
  TGI: 70.3 µM
[30]; [36]
  CC50: > 100 µM
[31]
  GI50: 4.48 µM
  TGI: 20.7 µM
[31]; [36]
  CC50: 70.8 µM
[32]
  GI50: 3.45 µM
  TGI: 72.1 µM
[32]; [36]
  CC50: > 100 µM
[33]
  growth at 10 µM: 105%
[34]
  GI50: 2.01 µM
  TGI: 26.9 µM
[34]; [36]
  CC50: > 100 µM
[35]
  GI50: 3.4 µM
  TGI: 28.4 µM
[35]; [36]
  CC50: > 100 µM

## CC1(C)Nc2ccc3c(c2N1)C(=O)c1ccccc1C3=O
[27]
  growth at 10 µM: -2.8%
[33]
  growth at 10 µM: 85.1%

## O=C1c2ccccc2C(=O)c2c1ccc1nc(-c3ccc4c(c3)OCO4)[nH]c21
[27]
  growth at 10 µM: 93.3%
[33]
  growth at 10 µM: 120%

## N#Cc1ccc(-c2nc3ccc4c(c3[nH]2)C(=O)c2ccccc2C4=O)cc1
[27]
  growth at 10 µM: 66.3%
[33]
  growth at 10 µM: 117%
